Assay results reported in the M2OR odorant receptor database.

Legend:
Conditions in all cases: stereoisomer not certain
UniProt Q8VGC6 = target: T1, UniProt Q8VGC6
T1 sequence (whole entry): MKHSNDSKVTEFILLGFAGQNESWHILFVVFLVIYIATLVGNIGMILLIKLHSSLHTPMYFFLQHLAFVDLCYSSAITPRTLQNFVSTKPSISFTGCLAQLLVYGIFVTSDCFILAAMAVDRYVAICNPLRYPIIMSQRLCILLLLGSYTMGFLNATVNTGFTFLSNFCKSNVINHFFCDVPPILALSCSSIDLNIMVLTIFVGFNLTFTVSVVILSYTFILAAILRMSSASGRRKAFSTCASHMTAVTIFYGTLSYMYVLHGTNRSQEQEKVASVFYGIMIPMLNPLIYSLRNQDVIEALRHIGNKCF
Outline: (§1)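 Whether a receptor–molecule pair is responsive (active) rests on the original authors' judgment that its measured signal was statistically different from baseline. Pairs without that judgment are non-responsive (inactive). Sources used varied assay methods, commonly transient luciferase assays in mammalian cell lines.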

UniProt Q8VG27 = target: T2, UniProt Q8VG27
T2 sequence (whole entry): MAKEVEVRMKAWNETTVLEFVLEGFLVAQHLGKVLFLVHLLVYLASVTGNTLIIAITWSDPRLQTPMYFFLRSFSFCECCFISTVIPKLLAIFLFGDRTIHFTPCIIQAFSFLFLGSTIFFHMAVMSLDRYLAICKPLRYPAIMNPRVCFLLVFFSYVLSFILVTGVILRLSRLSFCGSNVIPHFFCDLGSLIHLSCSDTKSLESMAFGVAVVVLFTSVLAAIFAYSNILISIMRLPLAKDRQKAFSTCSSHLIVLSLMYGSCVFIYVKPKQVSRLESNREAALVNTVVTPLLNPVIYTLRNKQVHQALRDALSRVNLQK
Outline: as §1

UniProt Q8VG53 = target: T3, UniProt Q8VG53
T3 sequence (whole entry): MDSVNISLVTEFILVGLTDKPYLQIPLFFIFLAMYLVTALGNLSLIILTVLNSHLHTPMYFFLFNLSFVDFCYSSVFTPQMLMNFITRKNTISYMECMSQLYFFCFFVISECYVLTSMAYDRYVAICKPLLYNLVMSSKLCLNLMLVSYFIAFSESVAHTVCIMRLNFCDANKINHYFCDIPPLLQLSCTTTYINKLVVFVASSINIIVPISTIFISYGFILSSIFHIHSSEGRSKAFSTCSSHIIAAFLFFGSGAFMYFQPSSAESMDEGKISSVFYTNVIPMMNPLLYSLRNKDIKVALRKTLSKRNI
Outline: as §1

UniProt Q8VG64 = target: T4, UniProt Q8VG64
T4 sequence (whole entry): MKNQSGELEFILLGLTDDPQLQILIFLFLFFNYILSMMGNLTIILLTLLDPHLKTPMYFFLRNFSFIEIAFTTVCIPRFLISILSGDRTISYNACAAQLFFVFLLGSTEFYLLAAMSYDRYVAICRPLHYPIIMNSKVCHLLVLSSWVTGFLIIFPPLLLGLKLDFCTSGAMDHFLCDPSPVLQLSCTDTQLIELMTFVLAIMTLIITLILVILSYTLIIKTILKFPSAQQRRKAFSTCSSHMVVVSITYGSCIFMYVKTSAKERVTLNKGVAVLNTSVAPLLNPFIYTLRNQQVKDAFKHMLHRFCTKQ
Outline: as §1

UniProt Q8VGB9 = target: T5, UniProt Q8VGB9
T5 sequence (whole entry): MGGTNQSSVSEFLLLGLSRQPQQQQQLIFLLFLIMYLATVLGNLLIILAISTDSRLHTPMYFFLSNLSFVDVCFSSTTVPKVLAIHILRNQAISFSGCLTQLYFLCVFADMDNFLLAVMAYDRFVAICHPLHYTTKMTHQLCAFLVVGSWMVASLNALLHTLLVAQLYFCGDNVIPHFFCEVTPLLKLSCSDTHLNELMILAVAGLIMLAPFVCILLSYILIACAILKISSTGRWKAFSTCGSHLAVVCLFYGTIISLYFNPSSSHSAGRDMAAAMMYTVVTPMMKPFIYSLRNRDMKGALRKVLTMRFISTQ
Outline: as §1

UniProt Q8VGJ3 = target: T6, UniProt Q8VGJ3
T6 sequence (whole entry): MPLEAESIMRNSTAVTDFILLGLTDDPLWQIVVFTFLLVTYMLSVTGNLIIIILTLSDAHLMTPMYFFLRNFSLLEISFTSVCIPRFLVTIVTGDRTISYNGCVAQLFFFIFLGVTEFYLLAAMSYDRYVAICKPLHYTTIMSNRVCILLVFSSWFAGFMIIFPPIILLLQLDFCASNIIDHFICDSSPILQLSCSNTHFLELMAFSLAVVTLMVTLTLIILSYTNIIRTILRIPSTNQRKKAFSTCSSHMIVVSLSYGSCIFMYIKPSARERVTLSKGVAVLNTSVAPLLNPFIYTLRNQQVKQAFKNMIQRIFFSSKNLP
Outline: as §1

UniProt Q8VGL0 = target: T7, UniProt Q8VGL0
T7 sequence (whole entry): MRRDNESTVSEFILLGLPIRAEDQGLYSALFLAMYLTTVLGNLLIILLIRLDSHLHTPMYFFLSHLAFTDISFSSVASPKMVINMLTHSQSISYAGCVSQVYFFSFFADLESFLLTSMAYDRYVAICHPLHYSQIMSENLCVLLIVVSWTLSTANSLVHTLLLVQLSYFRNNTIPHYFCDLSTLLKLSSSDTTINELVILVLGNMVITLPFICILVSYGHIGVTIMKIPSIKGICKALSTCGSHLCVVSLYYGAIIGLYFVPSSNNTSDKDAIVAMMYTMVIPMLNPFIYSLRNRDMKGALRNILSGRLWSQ
Outline: as §1

UniProt Q8VG28 = target: UniProt Q8VG28
Sequence of UniProt Q8VG28 (Q8VG28 as listed by the source): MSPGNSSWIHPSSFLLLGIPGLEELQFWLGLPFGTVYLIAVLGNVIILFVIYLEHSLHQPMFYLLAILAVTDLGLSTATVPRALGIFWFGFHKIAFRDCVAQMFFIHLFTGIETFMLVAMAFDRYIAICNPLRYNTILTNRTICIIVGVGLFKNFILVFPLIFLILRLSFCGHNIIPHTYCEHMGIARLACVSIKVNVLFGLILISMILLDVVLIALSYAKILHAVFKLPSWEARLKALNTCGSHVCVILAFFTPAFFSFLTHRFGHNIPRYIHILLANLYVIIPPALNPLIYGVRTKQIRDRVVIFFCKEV
Outline: as §1

UniProt Q8VG49 = target: T8, UniProt Q8VG49
T8 sequence (whole entry): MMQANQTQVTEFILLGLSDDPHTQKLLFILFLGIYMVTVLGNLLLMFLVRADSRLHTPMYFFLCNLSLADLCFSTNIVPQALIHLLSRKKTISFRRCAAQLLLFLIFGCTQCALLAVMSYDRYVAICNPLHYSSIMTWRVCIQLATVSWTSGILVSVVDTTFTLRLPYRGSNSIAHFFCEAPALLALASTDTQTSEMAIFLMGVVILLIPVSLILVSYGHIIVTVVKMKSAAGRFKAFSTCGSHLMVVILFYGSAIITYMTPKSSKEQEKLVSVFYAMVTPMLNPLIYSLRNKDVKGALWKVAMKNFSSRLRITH
Outline: as §1

UniProt Q8VG77 = target: T9, UniProt Q8VG77
T9 sequence (whole entry): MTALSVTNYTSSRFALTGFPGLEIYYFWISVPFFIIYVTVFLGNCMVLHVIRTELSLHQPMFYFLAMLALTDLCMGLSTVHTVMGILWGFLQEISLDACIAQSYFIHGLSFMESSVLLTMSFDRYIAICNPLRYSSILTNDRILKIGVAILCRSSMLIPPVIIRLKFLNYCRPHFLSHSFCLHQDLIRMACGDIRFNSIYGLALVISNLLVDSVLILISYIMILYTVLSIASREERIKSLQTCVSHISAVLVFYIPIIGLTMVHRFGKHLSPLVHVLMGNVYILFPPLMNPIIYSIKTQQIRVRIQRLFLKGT
Outline: as §1

UniProt Q8VG96 = target: T10, UniProt Q8VG96
T10 sequence (whole entry): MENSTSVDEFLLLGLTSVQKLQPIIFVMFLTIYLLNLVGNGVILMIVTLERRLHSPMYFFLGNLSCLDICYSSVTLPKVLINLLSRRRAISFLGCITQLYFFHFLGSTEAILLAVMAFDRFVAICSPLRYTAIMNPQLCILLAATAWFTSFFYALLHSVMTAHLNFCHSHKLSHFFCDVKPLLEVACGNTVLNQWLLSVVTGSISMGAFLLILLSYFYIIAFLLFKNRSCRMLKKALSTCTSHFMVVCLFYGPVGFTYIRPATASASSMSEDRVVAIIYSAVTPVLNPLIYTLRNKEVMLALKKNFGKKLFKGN
Outline: as §1

UniProt Q8VGD7 = target: T11, UniProt Q8VGD7
T11 sequence (whole entry): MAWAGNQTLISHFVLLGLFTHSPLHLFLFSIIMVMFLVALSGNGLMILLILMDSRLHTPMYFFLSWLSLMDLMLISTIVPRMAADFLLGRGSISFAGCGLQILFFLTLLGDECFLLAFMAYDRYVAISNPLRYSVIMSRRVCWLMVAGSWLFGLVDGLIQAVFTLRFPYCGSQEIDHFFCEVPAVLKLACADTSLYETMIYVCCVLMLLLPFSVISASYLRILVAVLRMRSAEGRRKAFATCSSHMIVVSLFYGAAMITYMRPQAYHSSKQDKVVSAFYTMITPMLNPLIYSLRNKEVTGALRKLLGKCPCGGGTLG
Outline: as §1

UniProt Q8VGE3 = target: UniProt Q8VGE3
Sequence of UniProt Q8VGE3 (Q8VGE3 as listed by the source): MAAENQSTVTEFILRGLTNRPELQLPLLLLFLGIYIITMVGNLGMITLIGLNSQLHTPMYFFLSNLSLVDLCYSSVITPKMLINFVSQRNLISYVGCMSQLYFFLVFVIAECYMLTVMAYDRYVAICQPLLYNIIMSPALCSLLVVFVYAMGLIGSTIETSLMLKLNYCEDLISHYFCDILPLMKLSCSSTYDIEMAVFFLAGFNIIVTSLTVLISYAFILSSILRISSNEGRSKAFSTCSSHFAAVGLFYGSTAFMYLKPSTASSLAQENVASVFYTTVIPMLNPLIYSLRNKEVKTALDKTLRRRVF
Outline: as §1

UniProt Q8VGH1 = target: T12, UniProt Q8VGH1
T12 sequence (whole entry): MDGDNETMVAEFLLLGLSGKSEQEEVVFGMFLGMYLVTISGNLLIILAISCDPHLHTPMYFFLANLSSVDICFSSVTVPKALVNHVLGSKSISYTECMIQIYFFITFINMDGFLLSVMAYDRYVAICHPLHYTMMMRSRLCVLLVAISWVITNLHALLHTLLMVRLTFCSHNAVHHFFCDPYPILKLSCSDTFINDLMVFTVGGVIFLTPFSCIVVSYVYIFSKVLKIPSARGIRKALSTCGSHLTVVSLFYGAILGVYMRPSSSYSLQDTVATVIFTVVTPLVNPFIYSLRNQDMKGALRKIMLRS
Outline: as §1

UniProt Q8VGJ1 = target: T13, UniProt Q8VGJ1
T13 sequence (whole entry): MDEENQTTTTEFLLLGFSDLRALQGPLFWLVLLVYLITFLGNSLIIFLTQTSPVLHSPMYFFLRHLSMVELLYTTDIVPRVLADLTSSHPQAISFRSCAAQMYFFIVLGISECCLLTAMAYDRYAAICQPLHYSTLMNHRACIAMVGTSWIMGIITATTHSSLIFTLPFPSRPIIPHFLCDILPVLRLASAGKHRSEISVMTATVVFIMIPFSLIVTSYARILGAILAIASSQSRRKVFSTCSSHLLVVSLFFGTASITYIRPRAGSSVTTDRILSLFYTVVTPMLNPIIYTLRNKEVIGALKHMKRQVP
Outline: as §1

UniProt Q8VGJ5 = target: T14, UniProt Q8VGJ5
T14 sequence (whole entry): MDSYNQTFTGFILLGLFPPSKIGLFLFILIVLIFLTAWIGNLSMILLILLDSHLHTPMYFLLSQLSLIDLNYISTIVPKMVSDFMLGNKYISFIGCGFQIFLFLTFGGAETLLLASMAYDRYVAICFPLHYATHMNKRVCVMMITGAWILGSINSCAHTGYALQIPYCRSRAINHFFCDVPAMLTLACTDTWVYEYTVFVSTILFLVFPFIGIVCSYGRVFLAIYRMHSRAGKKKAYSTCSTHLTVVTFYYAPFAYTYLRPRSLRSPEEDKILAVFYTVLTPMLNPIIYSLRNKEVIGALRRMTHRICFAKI
Outline: as §1

UniProt Q8VGK6 = target: UniProt Q8VGK6
Sequence of UniProt Q8VGK6 (Q8VGK6 as listed by the source): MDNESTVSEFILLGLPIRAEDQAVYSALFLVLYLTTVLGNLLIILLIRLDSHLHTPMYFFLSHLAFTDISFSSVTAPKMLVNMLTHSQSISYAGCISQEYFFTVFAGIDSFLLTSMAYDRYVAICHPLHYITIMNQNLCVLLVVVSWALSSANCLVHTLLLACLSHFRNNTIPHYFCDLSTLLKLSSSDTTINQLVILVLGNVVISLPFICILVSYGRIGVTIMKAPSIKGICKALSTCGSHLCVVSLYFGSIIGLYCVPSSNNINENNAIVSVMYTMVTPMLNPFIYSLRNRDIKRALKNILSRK
Outline: as §1

UniProt Q8VGL7 = target: T15, UniProt Q8VGL7
T15 sequence (whole entry): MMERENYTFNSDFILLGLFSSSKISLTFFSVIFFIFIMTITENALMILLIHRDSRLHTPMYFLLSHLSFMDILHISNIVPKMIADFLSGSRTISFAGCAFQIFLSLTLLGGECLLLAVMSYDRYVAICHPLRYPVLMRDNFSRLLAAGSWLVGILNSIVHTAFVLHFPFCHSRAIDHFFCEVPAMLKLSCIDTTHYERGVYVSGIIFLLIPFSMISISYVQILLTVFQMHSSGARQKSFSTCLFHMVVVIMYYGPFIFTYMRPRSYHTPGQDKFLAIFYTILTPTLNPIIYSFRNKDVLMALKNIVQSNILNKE
Outline: as §1

Measured: odorant receptor agonist call;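 also: active if original authors judged signal statistically different from baseline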

CCCOC(=O)CCC
inactive: UniProt Q8VGC6

CCCCOC
inactive: UniProt Q8VGC6

CCC=CCCC=CC=O
inactive: UniProt Q8VG27 | UniProt Q8VG53 | UniProt Q8VG64 | UniProt Q8VGB9 | UniProt Q8VGC6 | UniProt Q8VGJ3 | UniProt Q8VGL0

C=CCCCCCC
inactive: UniProt Q8VGC6

O=C(O)CCCBr
inactive: UniProt Q8VG28

CCOC(=O)CC(C)C
inactive: UniProt Q8VG27 | UniProt Q8VG53 | UniProt Q8VG64 | UniProt Q8VGB9 | UniProt Q8VGC6 | UniProt Q8VGJ3 | UniProt Q8VGL0

O=c1ccc2ccccc2o1
inactive: UniProt Q8VG49 | UniProt Q8VG77 | UniProt Q8VGC6 | UniProt Q8VGD7 | UniProt Q8VGJ1 | UniProt Q8VGJ5 | UniProt Q8VGL0 | UniProt Q8VGL7
active: UniProt Q8VG96 | UniProt Q8VGE3 | UniProt Q8VGH1 | UniProt Q8VGK6

CCC=O
inactive: UniProt Q8VGC6

CC(C)C12CCC(C)(CC1)O2
inactive: UniProt Q8VGC6
